The source of these data is ChEMBL document CHEMBL4340521, “Subtle modifications to a thieno[2,3-d]pyrimidine scaffold yield negative allosteric modulators and agonists of the dopamine D2 receptor” (Eur J Med Chem, 2019).

Activity calls are given as the source filed them. The rule behind the calls is not given here.

Series [1] has as its target T1, D(2) dopamine receptor (Homo sapiens, UniProt P14416). Briefly: Negative allosteric modulation of recombinant human D2L receptor expressed in Flp-In CHO cells assessed as inhibition of dopamine-induced reduction in forskolin stimulated cAMP accumulation by measuring equilibrium dissociation constant preincubated for 30 mins followed by forskolin stimulation and measured after 30 mins by BRET assay. Type of series: functional, cell-based. In general terms: Cyclic AMP is a second messenger, typically raised through Gs and lowered through Gi signalling.

The target in series [2] is T1, D(2) dopamine receptor. In words: Negative allosteric modulation of recombinant human D2L receptor expressed in Flp-In CHO cells assessed as inhibition of dopamine-induced reduction in forskolin stimulated cAMP accumulation by measuring intrinsic efficacy of the modulator preincubated for 30 mins followed by forskolin stimulation and measured after 30 mins by BRET assay. Type of series: functional, cell-based.

Series [3] concerns the target T1, D(2) dopamine receptor. In words: Negative allosteric modulation of recombinant human D2L receptor expressed in Flp-In CHO cells assessed as inhibition of dopamine-induced reduction in forskolin stimulated cAMP accumulation by measuring modulation of dopamine efficacy preincubated for 30 mins followed by forskolin stimulation and measured after 30 mins by BRET assay. Format: functional, cell-based.

The target of series [4] is T1, D(2) dopamine receptor. Briefly: Negative allosteric modulation of recombinant human D2L receptor expressed in Flp-In CHO cells assessed as inhibition of dopamine-induced reduction in forskolin stimulated cAMP accumulation by measuring equilibrium dissociation constant up to 100 uM preincubated for 30 mins followed by forskolin stimulation and measured after 30 mins by BRET assay. Format: functional, cell-based.

The target in series [5] is T1, D(2) dopamine receptor. In words: Negative allosteric modulation of recombinant human D2L receptor expressed in Flp-In CHO cells assessed as inhibition of dopamine-induced reduction in forskolin stimulated cAMP accumulation by measuring net cooperativity factor preincubated for 30 mins followed by forskolin stimulation and measured after 30 mins by BRET assay. Type of series: functional, cell-based.

Series [6] deals with T1, D(2) dopamine receptor. In words: Competitive antagonist activity at recombinant human D2L receptor expressed in Flp-In CHO cells assessed as inhibition of dopamine-induced reduction in forskolin stimulated cAMP accumulation preincubated for 30 mins followed by forskolin stimulation and measured after 30 mins by BRET assay. Format: functional, cell-based. To be noted: read-out: pA2 (converted).

The subject of series [7] is CHO. In words: Modulation of dopamine-induced forskolin stimulated cAMP accumilation in hamster FlpIn CHO cells assessed as BRET signal preincubated for 30 mins followed by forskolin stimulation and measured after 30 mins by BRET assay relative to control. To be noted: cricetinae, 0.5 h. Type of series: cell-based. Summed up: (§1)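 Wild-type FlpIn CHO cells lacking D2R, transfected with CAMYEL cAMP BRET biosensor. Compounds at 1-100 μM plus dopamine 10 μM added 30 min before stimulation, with or without 10 μM forskolin (final). Coelenterazine-h 5 μM final. BRET ratio 535/475 nm read 30 min after stimulation.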
For orientation: In BRET a luciferase serves as donor, and the signal depends on an acceptor being close.

In series [8] the test system is CHO. Briefly: Modulation of dopamine-induced forskolin stimulated cAMP accumilation in hamster FlpIn CHO cells assessed as BRET signal at 100 uM preincubated for 30 mins followed by forskolin stimulation and measured after 30 mins by BRET assay relative to control. Type of series: cell-based, Cricetinae. As to conditions: Cricetulus griseus, 0.5 h, read-out: Activity. The gist of the method:
as §1

As usually defined, the pKb is the Kb on a negative log10 scale, so that one unit is a factor of ten.

T1 sequence (P14416 whole entry): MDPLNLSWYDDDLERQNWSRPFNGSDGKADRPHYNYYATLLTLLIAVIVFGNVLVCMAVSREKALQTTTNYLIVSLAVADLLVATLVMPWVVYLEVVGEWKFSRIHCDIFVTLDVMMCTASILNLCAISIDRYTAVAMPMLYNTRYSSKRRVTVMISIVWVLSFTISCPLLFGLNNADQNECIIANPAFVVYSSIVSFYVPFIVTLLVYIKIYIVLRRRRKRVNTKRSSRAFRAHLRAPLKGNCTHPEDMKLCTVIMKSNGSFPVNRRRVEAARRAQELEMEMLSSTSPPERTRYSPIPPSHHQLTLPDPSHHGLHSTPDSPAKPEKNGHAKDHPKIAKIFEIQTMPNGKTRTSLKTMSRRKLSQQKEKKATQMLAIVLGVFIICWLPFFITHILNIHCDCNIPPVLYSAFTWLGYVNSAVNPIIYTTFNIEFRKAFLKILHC

Take `c1nc(NC2CC2)c2c3c(sc2n1)CCCC3`: in series [1], the Kb turned out to be 0.88 µM and the pKb came out at 6.05. In series [2], the log(activity) worked out at 0. For the same compound, in series [3], the Efficacy was 0.03 and the log(activity) was -1.48.

On to `c1nc(NC2CC2)c2cc(C3CCCCC3)sc2n1`, for which, in series [4], the Activity entry was “inactive”.

Consider `c1nc(NC2CC2)c2c3c(sc2n1)CCC3`, for which, in series [1], the Kb was found to be 6.01 µM and the pKb came to 5.22. For the same compound, in series [2], the Intrinsic activity worked out at 0.75 and the log(activity) is -0.13. Also, in series [3], the Efficacy was 0.28 and the log(activity) is -0.55.

For the compound `c1ccc(-c2csc3ncnc(NC4CCC4)c23)cc1`, the pKb in series [1] worked out at 3.89. Also, in series [5], the Activity index came out at 0.39. Moreover, the values for the log(activity) in series [5], in series [2] and in series [3] were -0.41, -3 and 0, respectively.

Turning to `c1nc(NC2CCC2)c2c3c(sc2n1)CCCC3`, in series [1], the Kb amounted to 0.57 µM and the pKb turned out to be 6.25. Besides, in series [2], the Intrinsic activity worked out at 0.19 and the log(activity) is -0.72. Besides, in series [3], the Efficacy was 0.22 and the log(activity) is -0.65.

With `c1nc(NC2CCC2)c2c3c(sc2n1)CCCCCC3`, in series [1], the Kb was 3.98 µM and the pKb stood at 5.4. Further, in series [2], the log(activity) came to 0. In series [3], the Efficacy came to 0.26 and the log(activity) is -0.58.

Regarding `c1nc(NC2CC2)c2c3c(sc2n1)CCCCCC3`, in series [1], the Kb came to 0.53 µM and the pKb turned out to be 6.27. In addition, the log(activity) in series [2] came out at 0. For the same compound, in series [3], the Efficacy was found to be 0.1 and the log(activity) is -1.

Take `c1ccc(-c2cc3c(NC4CCC4)ncnc3s2)cc1`: in series [1], the Kb was found to be 4.5 µM and the pKb was determined as 5.35. For the same compound, in series [5], the Activity index is 0.28 and the log(activity) is -0.55. Moreover, the log(activity) in series [2] came to 0. The log(activity) in series [3] came to 0.

Consider `CCN(CC)c1ncnc2sc3c(c12)CCCC3`, for which, in series [1], the negative-log Kb (pKb) amounted to 5.72. Besides, the figures for the log(activity) in series [5], in series [2] and in series [3] were -3, 0 and -3, respectively.

As for `CCN(CC)c1ncnc2sc3c(c12)CCC3`, in series [1], the Kb turned out to be 0.74 µM and the pKb turned out to be 6.13. Besides, the log(activity) in series [2] amounted to 0. Further, in series [3], the Efficacy came out at 0.14 and the log(activity) was -0.85.

As for `c1nc(N2CCNCC2)c2c3c(sc2n1)CCCC3`, the figures for the Kb in series [1] and in series [6] were 20 µM and 21.4 µM, respectively. Further, the pKb in series [1] turned out to be 4.7. Also, the results for the log(activity) in series [2] and in series [3] were -3 and 0, respectively.

Regarding `CC(C)(C)Nc1ncnc2sc3c(c12)CCCC3`, the Kb in series [1] was determined as 92.5 µM. In series [1], the pKb amounted to 4.03. For the same compound, the Activity index in series [5] was found to be 0.91. The values for the log(activity) in series [5], in series [2] and in series [3] were -0.04, 0 and 0, respectively.

For `c1nc(NC2CC2)c2ccsc2n1`, in series [1], the Kb turned out to be 21.4 µM and the pKb worked out at 4.67. In addition, in series [5], the Activity index came out at 0.22 and the log(activity) was -0.65. Further, the log(activity) in series [2] is -3. In addition, the log(activity) in series [3] amounted to 0.

Regarding `c1ccc(Nc2ncnc3sc4c(c23)CCCC4)cc1`, in series [4], the Activity result was “inactive”.

Consider `c1nc(N2CCCC2)c2c3c(sc2n1)CCCC3`, for which, in series [1], the Kb is 4.23 µM and the pKb came to 5.37. The log(activity) in series [2] is 0. Moreover, in series [3], the Efficacy is 0.17 and the log(activity) is -0.76.

`Cc1sc2ncnc(NC3CCC3)c2c1C`: in series [1], the Kb was 2.88 µM and the pKb amounted to 5.54. For the same compound, in series [3], the Efficacy worked out at 0.13 and the log(activity) was -0.9.

For `CCN(CC)c1ncnc2sc(C3CCCCC3)cc12`, in series [4], the Activity entry was “inactive”.

For `c1nc(NC2CCC2)c2c3c(sc2n1)CCCCC3`, in series [1], the Kb was 0.91 µM and the pKb is 6.04. For the same compound, the log(activity) in series [2] came out at 0. Further, in series [3], the Efficacy came out at 0.06 and the log(activity) was -1.22.

With `c1nc(N2CCOCC2)c2c3c(sc2n1)CCCC3`, the pKb in series [1] came out at 3.9. For the same compound, in series [5], the Activity index was 1.66. Also, the log(activity) in series [5] was -0.22; in series [2], 0; in series [3], 0.

Take `c1nc(N2CCCCC2)c2c3c(sc2n1)CCCC3`: in series [1], the Kb came out at 59.3 µM and the pKb was 4.23. Also, in series [2], the log(activity) was 0. Besides, the log(activity) in series [3] is 0. The Activity result in series [7] is given as “Dose-dependent effect”. Further, the activity at 100 µM in series [8] was found to be 26%.

With `CCN(CC)c1ncnc2scc(C3CCCCC3)c12`, in series [4], the Activity result was “inactive”.

With `c1nc(NC2CCC2)c2ccsc2n1`, in series [1], the Kb is 7.38 µM and the pKb was 5.13. Besides, in series [5], the Activity index came to 0.48 and the log(activity) is -0.32. The log(activity) in series [2] was determined as 0. Moreover, the log(activity) in series [3] came out at 0.

Take `c1nc(NCC2CC2)c2c3c(sc2n1)CCCC3`: in series [1], the Kb was determined as 1.19 µM and the pKb was 5.92. Also, in series [2], the Intrinsic activity came out at 0.86 and the log(activity) was -0.06. Besides, in series [3], the Efficacy is 0.29 and the log(activity) is -0.54.

As for `c1nc(NC2CCC2)c2cc(C3CCCCC3)sc2n1`, the Activity entry in series [4] is “inactive”.

In the case of `CCN(CC)c1ncnc2sccc12`, in series [1], the pKb was 5.31. In addition, the log(activity) in series [2] was 0. In series [3], the Efficacy was determined as 0.13 and the log(activity) was -0.89.

As to `c1nc(NC2CCCCC2)c2c3c(sc2n1)CCCC3`, the Activity entry in series [4] was “inactive”.

For the compound `CCN(CC)c1ncnc2scc(-c3ccccc3)c12`, the Kb in series [1] was 60 µM. Moreover, the pKb in series [1] was 4.22. The Activity index in series [5] came to 0.27. In addition, the log(activity) in series [5] is -0.57; in series [2] it was -3; in series [3] it was 0.

On to `c1nc(NC2CC2)c2c3c(sc2n1)CCCCC3`, for which, in series [1], the Kb is 2.96 µM and the pKb came out at 5.53. For the same compound, the log(activity) in series [2] was 0. For the same compound, in series [3], the Efficacy stood at 0.05 and the log(activity) was -1.3.

`CCN(CC)c1ncnc2sc(C)c(C)c12`: in series [1], the Kb worked out at 19.5 µM and the pKb was 4.71. For the same compound, in series [5], the Activity index was found to be 0.24 and the log(activity) is -0.61. For the same compound, in series [2], the log(activity) turned out to be 0. For the same compound, the log(activity) in series [3] stood at 0.

Regarding `CCN(CC)c1ncnc2sc3c(c12)CCCCC3`, the Activity entry in series [4] is “inactive”.

Regarding `Cc1sc2ncnc(NC3CC3)c2c1C`, in series [4], the Activity result is “inactive”.

In the case of `c1nc(NC2CC2)c2c(C3CCCCC3)csc2n1`, in series [1], the Kb was 11.6 µM and the pKb was found to be 4.93. In series [2], the log(activity) is 0. Further, in series [3], the Efficacy turned out to be 0.09 and the log(activity) is -1.04.

`c1ccc(-c2cc3c(NC4CC4)ncnc3s2)cc1`: in series [1], the Kb came out at 6.35 µM and the pKb stood at 5.92. In addition, in series [2], the Intrinsic activity turned out to be 0.6 and the log(activity) is -0.22. In series [3], the Efficacy came to 0.43 and the log(activity) was -0.37.

Turning to `c1nc(NC2CCC2)c2c3c(sc2n1)CCC3`, the pKb in series [1] was determined as 3.99. The Activity index in series [5] is 0.57. Further, the log(activity) was -0.25 in series [5], 0 in series [2] and 0 in series [3].

Turning to `c1nc(NC2CCC2)c2c(C3CCCCC3)csc2n1`, in series [1], the Kb amounted to 2.92 µM and the pKb amounted to 5.53. In series [2], the log(activity) was 0. Moreover, in series [3], the Efficacy is 0.03 and the log(activity) is -1.55.

Consider `CCN(CC)c1ncnc2sc(-c3ccccc3)cc12`, for which, in series [1], the Kb worked out at 0.9 µM and the pKb amounted to 6.04. In series [2], the log(activity) worked out at 0. Besides, in series [3], the log(activity) is -3.

With `c1ccc(-c2csc3ncnc(NC4CC4)c23)cc1`, in series [1], the Kb is 1.93 µM. Also, the pKb in series [1] was 5.72. The Activity index in series [5] stood at 0.32. Moreover, the values for the log(activity) in series [5], in series [2] and in series [3] were -0.47, -3 and 0, respectively.

`CCN(CC)c1ncnc2sc3c(c12)CCCCCC3`: in series [1], the Kb amounted to 14.5 µM and the pKb is 4.84. Moreover, the log(activity) in series [2] was 0. Also, in series [3], the log(activity) is -3. Also, the activity at 100 µM in series [8] stood at 28%.
